Source: article PMC3178738 (Bioconjugate chemistry, 2011)
Entries after “also recorded” stand apart in the source; their conditions may differ.

Tests used:
[1] = animal studies, cited from earlier work
[2] = Stability of the aluminum chelates in PBS; type: physicochemical; details: chemical stability, pH 7.4, 37 °C
How it was run: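 Al–OH and Al–F chelates of the test chelator, made by reacting it with AlCl3 or AlF3, were incubated in PBS, pH 7.4, at 37 °C. Aluminum loss (demetalation) was followed by RP-HPLC at 3 h, 12 h and 24 h.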

Substance: NODA-MPAA-D-Lys(HSG)-D-Tyr-D-Lys(HSG)-NH2 [IMP485]
- presence in the bone ([1]; kit formulated IMP485, supporting in vivo stability): negligible
- clearance from the body ([1]; kit formulated IMP485): rapid clearance from the body via the kidneys

Substance: AlOH(NODA-MPAA) [compound 2]
- demetalation ([2]; 3 h, RP-HPLC): 23%
- demetalation ([2]; 12 h, RP-HPLC): 61%

Substance: AlF(NODA-MPAA) [compound 3]
- time stable in PBS [2]: over 24 h
- loss of aluminum (demetalation) ([2]; 24 h, RP-HPLC): no detectable loss of aluminum; also recorded: no signs of demetalation
